Compounds with a hit are over-represented: about 1.9% of the library has one in this group of screens.
N-glyco inh: increase of ERlucT glycosylation luciferase signal, primary screen, N-linked glycosylation inhibitor project, D54 ERlucT cells, luminescence, set 2; D54 ERlucT glycosylation luciferase reporter, 24 h; percent of 100 nM tunicamycin response; reporter increase, % at 12.5 µM; hit rate 0.23% among 360,000; AID 588692, 2011;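 active = mean luciferase reporter signal, scaled so untreated is 0 and the glycosylation-blocking control 100, at or above a set limit in every replicate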;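 note: luciferase carries N-glycosylation sites so blocking glycosylation raises the light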
Env fusion inh: inhibitors of HIV-1 Env-driven cell-cell fusion, primary screen, HeLa-JRFL effector, CEM21 target cells, luciferase; AID 651610, 2012; hit rate 1.1% among 360,000; inhibition, % at 12.3 µM;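 active = mean replicate inhibition score of at least 50 and every replicate individually at or above 50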
SR-BI uptake up: activators of SR-BI mediated DiI-HDL uptake, primary screen, ldlA[mSR-BI] CHO cells, DiI fluorescence | 3 h; 100 = double the neutral-control signal | activation, % at 12.5 µM | hit rate 0.096% among 320,000;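 active = mean replicate activation of at least 60% and every replicate at or above 60%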
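Assay system: CHO ldlA[mSR-BI] cells, LDL receptor-null, SR-BI overexpressing; medium: Ham's F12 with 0.5% BSA, HEPES 25 mM, pH 7.4; also added: DiI-HDL 10 µg/mL; timing: 3 h uptake period with compound, 37 °C; signal: DiI fluorescence, bottom read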
Rtt109 Vps75: inhibitors of C. albicans Rtt109/Vps75 HAT, primary screen, biochemical, ThioGlo CoA-SH fluorescence, plate reader; hit rate 0.16% among 330,000; purified Rtt109/Vps75, 4 h; inhibition, % at 34.9 µM; Histone acetyltransferase RTT109 (Candida albicans (strain SC5314 / ATCC MYA-2876)), …;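 active = inhibition of at least 50% in every replicate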
PglD DTNB: C. jejuni PglD acetyltransferase inhibitors, primary screen, biochemical, DTNB colorimetric, single point; UDP-N-acetylbacillosamine N-acetyltransferase PglD (Campylobacter jejuni); hit rate 0.098% among 360,000; AID 602405, 2012; inhibition, % at 12.5 µM; purified PglD enzyme, DTNB colorimetric CoA detection; in the data active = inhibition above about 16%, passing the limit was not always enough
SR-BI DiI inh: inhibitors of SR-BI mediated HDL lipid uptake, primary screen, ldlA[mSR-BI] cells, fluorescence, single point. Scavenger receptor class B member 1 (Mus musculus), Q61009. ldlA[mSR-BI] CHO cells, DiI-HDL uptake fluorescence, 3 h. inhibition, % at 12.5 µM. hit rate 0.96% among 320,000;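 active = mean replicate inhibition of at least 70% and a set share of replicates each scoring 70 or more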
Target sequence (Q61009 whole entry, looked up): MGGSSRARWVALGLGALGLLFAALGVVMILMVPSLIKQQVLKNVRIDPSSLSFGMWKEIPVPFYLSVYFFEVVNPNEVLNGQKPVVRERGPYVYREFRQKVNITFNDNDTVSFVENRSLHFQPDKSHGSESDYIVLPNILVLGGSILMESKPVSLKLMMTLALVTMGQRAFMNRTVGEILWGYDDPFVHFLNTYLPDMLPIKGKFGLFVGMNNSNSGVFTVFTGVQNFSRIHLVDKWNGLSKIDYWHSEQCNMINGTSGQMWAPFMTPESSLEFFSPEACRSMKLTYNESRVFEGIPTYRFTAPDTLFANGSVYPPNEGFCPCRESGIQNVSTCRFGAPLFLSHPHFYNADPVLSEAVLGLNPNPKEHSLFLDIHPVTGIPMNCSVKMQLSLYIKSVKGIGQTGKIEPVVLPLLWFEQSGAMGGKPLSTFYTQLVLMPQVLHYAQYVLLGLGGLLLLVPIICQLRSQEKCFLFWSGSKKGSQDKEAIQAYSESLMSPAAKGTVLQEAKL
Of the large screens only hits and unclear results are named; the others gave an inactive call; [ ] = dose if it differs, or a comment.

C[C@@H]1CNC(=O)c2c(C(=O)N3CCN(c4ccccc4)CC3)ncn21	Env fusion inh 89 (no result: N-glyco inh, SR-BI uptake up, Rtt109 Vps75, PglD DTNB, SR-BI DiI inh)
C[C@@H]1CN([C@@H](C)CO)C(=O)c2cc(NC(=O)Nc3ccc(C(F)(F)F)cc3)ccc2O[C@@H](C)CCCCO[C@H]1CN(C)C(=O)Nc1cccc2ccccc12	none (no result: N-glyco inh, SR-BI uptake up, Rtt109 Vps75, SR-BI DiI inh)
CC(C)(C)C1CCc2c(sc(NC(=O)CSc3nnc(-c4ccccc4)o3)c2C#N)C1 (centres undefined)	Rtt109 Vps75 56
O=C(C[n+]1cc(-c2ccc(Cl)cc2)n2c1CCC2)N1c2ccccc2Sc2ccccc21	none
Cc1ccnc(SCC(=O)Nc2sc3c(c2C#N)CCC(C(C)(C)C)C3)n1 (centres undefined)	none
COc1ccc(CN(C)C[C@@H]2Oc3ccc(NC(=O)Cn4cnnn4)cc3C(=O)N([C@H](C)CO)C[C@H]2C)cc1	none (no result: N-glyco inh, SR-BI uptake up, Rtt109 Vps75, SR-BI DiI inh)
O=C(Nc1cccc(Cl)c1)Nc1nc(-c2ccccc2)cs1	SR-BI DiI inh 76 (no result: PglD DTNB)
Cc1noc(C)c1NC(=O)Nc1ccc2c(c1)C(=O)N([C@@H](C)CO)C[C@H](C)[C@H](CN(C)S(=O)(=O)c1ccc(F)cc1)OCCCC[C@H](C)O2	Env fusion inh 55.2[16.7 µM] (no result: N-glyco inh, SR-BI uptake up, Rtt109 Vps75, SR-BI DiI inh)
Cc1cc(/C=N/n2cnnc2)c(C)n1-c1ccc(OCc2ccc(Cl)cc2Cl)cc1	none (no result: Env fusion inh, PglD DTNB)
O=C(O)COc1ccc(/C=N/NC(=O)c2ccc(-c3csc(Nc4ccc(Cl)cc4)n3)cc2)cc1	SR-BI DiI inh 74
CC(=O)OCC1=C(C(=O)OC(C)(C)C)N2C(=O)[C@@H](NC(=O)Cc3ccccc3)[C@H]2SC1	none
O=C1C2C=C(Br)[C@H](C[C@@H]2OCCCCCCO)[C@@]12CO2	none (no result: N-glyco inh, SR-BI uptake up, Rtt109 Vps75, SR-BI DiI inh)
Cc1nc2ccc(NC(=O)c3cc(S(=O)(=O)N(C)c4ccccc4)ccc3Cl)cc2s1	Env fusion inh 87 (no result: PglD DTNB)
CCOC(=O)C1=C(O)/C(=C/c2cn(CC(=O)N3CCCC3)c3ccccc23)SC1=Nc1ccccc1	SR-BI DiI inh 70 (no result: Env fusion inh)
CC[C@@]12C(=O)N(c3ccc(C)cc3)C(=O)N1[C@H](c1ccc(OC)cc1)[C@@H]1C(=O)N(C(C)(C)C)C(=O)[C@@H]12	Env fusion inh 80
NC(=S)c1ccc(OCCCc2ccccc2)cc1	Env fusion inh 70 (no result: SR-BI uptake up, Rtt109 Vps75, SR-BI DiI inh)
C[C@H]1Cn2cnc(C(=O)N3CCN(c4ccccc4)CC3)c2C(=O)N1	Env fusion inh 88 (no result: N-glyco inh, SR-BI uptake up, Rtt109 Vps75, PglD DTNB, SR-BI DiI inh)
NC(=O)CC(NC(=O)Cc1ccc(Br)cc1)c1ccc(N2CCC(Br)CC2)c([N+](=O)[O-])c1 (centres undefined)	Env fusion inh 63.0
CCCCC1(Cc2cccc([N+](=O)[O-])c2)C(=O)N(c2ccccc2)N(c2ccccc2)C1=O	Env fusion inh 120 (no result: SR-BI uptake up, SR-BI DiI inh)
Cn1cnc(S(=O)(=O)N[C@H]2C=C[C@@H](CC(=O)NCC3CC3)O[C@@H]2CO)c1	none (no result: N-glyco inh, SR-BI uptake up, Rtt109 Vps75, SR-BI DiI inh)
C[C@@H]1CN([C@@H](C)CO)C(=O)c2c(c3ccccc3n2C)-c2ccccc2CO[C@H]1CN(C)Cc1ccc(C(=O)O)cc1	none (no result: N-glyco inh, Env fusion inh, SR-BI uptake up, Rtt109 Vps75, SR-BI DiI inh)
COc1ccc(S(=O)(=O)n2ccc(-c3ccc(OCCN(C)c4ccccn4)cc3)n2)cc1	Env fusion inh 75
